# According to ChEMBL document CHEMBL1122187, “Synthesis and antiviral activity of certain carbamoylpyrrolopyrimidine and pyrazolopyrimidine nucleosides” (1982):
# Tests used:
# Format in all cases: functional, Chlorocebus sabaeus
# Vero [1] = assay: Percentage plaque reduction was determined against venezuelan equine encephalitis (VEE) virus in african green monkey kidney (vero,V) at a conc of <25 ug/mL. Toxic level(320 ug/mL)
# Vero [2] = assay: In vitro antiviral activity against parainfluenza type 3(para 3) virus was determined in african green monkey kidney (vero,V) expressed as virus rating. Toxic level(320 ug/mL)
# Method in brief: (§1)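 Cell monolayers (18 h) infected with 320 TCID50 of virus. Compound was added within 15–30 min at half-log dilutions from 1000 to 1 μg/mL. After 72 h at 37 °C in 5% CO2, CPE was scored 0–4 by microscopy. VR = sum of (virus control − treated) scores, halved at partially toxic levels, divided by 10 × test cups per drug level.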
# Vero [3] = assay: Percentage plaque reduction was determined against rift valley fever(RVF) virus in african green monkey kidney (vero,V) at a conc of 250-500 ug/mL. Toxic level(320 ug/mL); 10-30
# Vero [4] = assay: In vitro antiviral activity against herpes simplex type 1 (HSV-1) virus was determined in african green monkey kidney (vero,V) expressed as virus rating. Toxic level(320 ug/mL); method in brief: as §1
# Vero [5] = assay: Percentage plaque reduction was determined against Sandfly fever (SF) virus in african green monkey kidney (vero,V) at a conc of 100-250 ug/mL. Toxic level(320 ug/mL)
# Vero [6] = assay: Percentage plaque reduction was determined against Sandfly fever (SF) virus in african green monkey kidney (vero,V) at a conc of 250-500 ug/mL. Toxic level(320 ug/mL)
# Vero [7] = assay: Percentage plaque reduction was determined against venezuelan equine encephalitis (VEE) virus in african green monkey kidney (vero,V) at a conc of 100-250 ug/mL. Toxic level(320 ug/mL)
# Vero [8] = assay: In vitro antiviral activity against vaccinia(VV) virus was determined in african green monkey kidney (vero,V) expressed as virus rating. Toxic level(320 ug/mL); method in brief: as §1
# Vero [9] = assay: Percentage plaque reduction was determined against Sandfly fever (SF) virus in african green monkey kidney (vero,V) at a conc of <25 ug/mL. Toxic level(320 ug/mL)
# Method in brief: (§2)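 Infected Vero 24-well monolayers: virus adsorbed 1 h at 37 °C, then overlaid with agar holding dilutions of compound and incubated again at 37 °C with CO₂. Plaques were stained with crystal violet and counted. Inhibition was scored as % plaque reduction bands (10-30%, 31-60%, 61-90%), each tied to a drug concentration range.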
# Vero [10] = assay: Percentage plaque reduction was determined against venezuelan equine encephalitis (VEE) virus in african green monkey kidney (vero,V) at a conc of 250-500 ug/mL. Toxic level(320 ug/mL)
# Vero [11] = assay: Percentage plaque reduction was determined against yellow fever (YF) virus in african green monkey kidney (vero,V).Toxic level(320 ug/mL); 10-30
# Vero [12] = assay: Percentage plaque reduction was determined against venezuelan equine encephalitis (VEE) virus in african green monkey kidney (vero,V) at a conc of 25-100 ug/mL. Toxic level(320 ug/mL)
# Vero [13] = assay: Percentage plaque reduction was determined against Sandfly fever (SF) virus in african green monkey kidney (vero,V) at a conc of 25-100 ug/mL. Toxic level(320 ug/mL)
# Vero [14] = assay: Percentage plaque reduction was determined against venezuelan equine encephalitis (VEE) virus in african green monkey kidney (vero,V) at a conc of 100-250 ug/mL. Toxic level(1000 ug/mL)
# Vero [15] = assay: Percentage plaque reduction was determined against venezuelan equine encephalitis (VEE) virus in african green monkey kidney (vero,V) at a conc of <25 ug/mL. Toxic level(1000 ug/mL)
# Vero [16] = assay: In vitro antiviral activity against vaccinia(VV) virus was determined in african green monkey kidney (vero,V) expressed as virus rating. Toxic level(1000 ug/mL); method in brief: as §1
# Vero [17] = assay: Percentage plaque reduction was determined against venezuelan equine encephalitis (VEE) virus in african green monkey kidney (vero,V) at a conc of 250-500 ug/mL. Toxic level(1000 ug/mL)
# Vero [18] = assay: In vitro antiviral activity against herpes simplex type 1 (HSV-1) virus was determined in african green monkey kidney (vero,V) expressed as virus rating. Toxic level(1000 ug/mL); method in brief: as §1
# Vero [19] = assay: Percentage plaque reduction was determined against yellow fever(YF) virus in african green monkey kidney (vero,V).Toxic level(1000 ug/mL); 61-90
# Vero [20] = assay: Percentage plaque reduction was determined against venezuelan equine encephalitis (VEE) virus in african green monkey kidney (vero,V) at a conc of 25-100 ug/mL. Toxic level(1000 ug/mL)
# Vero [21] = assay: Percentage plaque reduction was determined against pichinde(PICH) virus in african green monkey kidney (vero,V).Toxic level(1000 ug/mL); 10-30; method in brief: as §2
# Vero [22] = assay: In vitro antiviral activity against parainfluenza type 3(para 3) virus was determined in african green monkey kidney (vero,V) expressed as virus rating. Toxic level(1000 ug/mL); method in brief: as §1
# Vero [23] = assay: Percentage plaque reduction was determined against Sandfly fever (SF) virus in african green monkey kidney (vero,V) at a conc of 25-100 ug/mL. Toxic level(1000 ug/mL); 61-90
# Vero [24] = assay: Percentage plaque reduction was determined against rift valley fever(RVF) virus in african green monkey kidney (vero,V) at a conc of 250-500 ug/mL. Toxic level(1000 ug/mL); 10-30
# Vero [25] = assay: In vitro antiviral activity against herpes simplex type 1 (HSV-1) virus was determined in african green monkey kidney (vero,V) expressed as virus rating. Toxic level(>1000 ug/mL); method in brief: as §1
# Vero [26] = assay: In vitro antiviral activity against parainfluenza type 3(para 3) virus was determined in african green monkey kidney (vero,V) expressed as virus rating. Toxic level(>1000 ug/mL); method in brief: as §1
# Vero [27] = assay: In vitro antiviral activity against vaccinia(VV) virus was determined in african green monkey kidney (vero,V) expressed as virus rating. Toxic level(>1000 ug/mL); method in brief: as §1
compound,measurement,setting,value
CSc1ncnc2c1cnn2[C@@H]1O[C@H](COC(C)=O)[C@@H](OC(C)=O)[C@H]1OC(C)=O,Plaque reduction,Vero [1],0%
same,Virus rating,Vero [2],0
same,Plaque reduction,Vero [3],10%
same,Virus rating,Vero [4],0
same,Plaque reduction,Vero [5],0%
same,Plaque reduction,Vero [6],0%
same,Plaque reduction,Vero [7],0%
same,Virus rating,Vero [8],0.5
same,Plaque reduction,Vero [9],0%
same,Plaque reduction,Vero [10],0%
same,Plaque reduction,Vero [11],10%
same,Plaque reduction,Vero [12],0%
same,Plaque reduction,Vero [13],0%
OC[C@H]1O[C@@H](C2=NNC3C(=S)N=CN=C23)[C@H](O)[C@@H]1O (stereo partly specified),Plaque reduction,Vero [14],0%
same,Plaque reduction,Vero [15],0%
same,Virus rating,Vero [16],1
same,Plaque reduction,Vero [17],0%
same,Virus rating,Vero [18],0
same,Plaque reduction,Vero [19],61%
same,Plaque reduction,Vero [20],0%
same,Plaque reduction,Vero [21],10%
same,Virus rating,Vero [22],1.1
same,Plaque reduction,Vero [23],61%
same,Plaque reduction,Vero [24],10%
OC[C@H]1O[C@@H](c2n[nH]c3c(Cl)ncnc23)[C@H](O)[C@@H]1O,Virus rating,Vero [2],1.3
same,Virus rating,Vero [4],0
same,Virus rating,Vero [8],1
CSc1ncnc2c1ncn2[C@@H]1O[C@H](CO)[C@@H](O)[C@H]1O,Virus rating,Vero [2],2.2
same,Virus rating,Vero [4],1.7
same,Virus rating,Vero [8],2
OC[C@H]1O[C@@H](n2cnc3c(Cl)ncnc32)[C@H](O)[C@@H]1O,Virus rating,Vero [16],1.8
same,Virus rating,Vero [18],0.4
same,Virus rating,Vero [22],0.4
OC[C@H]1O[C@@H](n2ccc3c(S)ncnc32)[C@H](O)[C@@H]1O,Virus rating,Vero [25],0.2
same,Virus rating,Vero [26],1.1
same,Virus rating,Vero [27],0.5
